Env fusion inh: inhibitors of HIV Env-mediated cell fusion; hit rate 1.1% among 360,000; inhibition, % at 12.3 µM; HeLa-JRFL Env/CEM21 cell fusion, luciferase;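 active = mean replicate inhibition score of at least 50 and every replicate individually at or above 50; inconclusive = only one of the two criteria met; inactive = mean below 50 and not all replicates reaching 50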;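 also: 0% = plate neutral controls and 100% = maraviroc near 300 nM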
PGC1a acetyl inh: lowers PGC1a acetylation signal in U2OS cells; AlphaScreen anti-acetyl-lysine; with virally co-expressed GCN5 acetyltransferase; inhibition, % at 15.6 µM; hit rate 0.17% among 350,000; AID 651687;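 active = every replicate shows inhibition of at least 40%; inconclusive = mean inhibition at least 40% but some replicate below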;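 also: 0% = neutral control wells and 100% = positive control wells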
FN deposit inh: fibronectin deposition inhibition; AH1F fibroblasts, Alexa488-fibronectin deposition fluorescence, overnight; inhibition, % at 12.6 µM; hit rate 0.086% among 350,000;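 active = mean inhibition across replicates of 30% or more, regardless of how many single replicates reach that level; inconclusive = mean under 30% yet at least half of replicates reach 30%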;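 also: positive control wells lacked labelled fibronectin entirely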
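Material – AH1F fibroblast monolayer, labelled fibronectin deposition · Reagent – labelled fibronectin 24 nM · Timing – 1 h adhesion, overnight exposure · Measured by – fluorescence at 485 nm excitation, 525 nm emission · Read-out – inhibition of fibronectin deposition signal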
PglD inh: PglD (C. jejuni) enzyme inhibition | hit rate 0.098% among 360,000 | purified PglD enzyme, DTNB colorimetric CoA detection | inhibition, % at 12.5 µM; in the data active = inhibition above about 16%, passing the limit was not always enough; inconclusive = no clear call, values can overlap the other calls
DENV2 CPE rescue: inhibitors of DENV2 cytopathic effect. hit rate 1.7% among 350,000. CPE inhibition, % at 9.99 µM. DENV2-infected cells, cytopathic effect rescue, plate reader. AID 651640; in the data active = CPE inhibition above about 20%, passing the limit was not always enough; inconclusive = no clear call, values can overlap the other calls; tested in BHK-21 cells;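 also: 0% = median of neutral control wells and 100% = median of positive control wells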
Ecoli rRNA inh: selective bacterial rRNA inhibition in E. coli | E. coli WT GFP vs humanized-ribosome RFP mutants, fluorescence, 24 h; active compounds read low; DMSO median 0, no signal -100 | GFP signal change (wild-type ribosome), % (concentration not given with the values) | hit rate 1.6% among 350,000 | AID 720706;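 active = significant combined selectivity score with lowered wild-type GFP, culture density cut under 30%, mutant RFP and density less affected; inactive = any of these conditions unmet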
An asterisk follows results filed as active; i = inactive; ? = inconclusive; . = no result shown; [ ] = dose if it differs, or a comment. Most compounds without a hit are left out; they make up all but 3.5% or so of the library.

SMILES	Env fusion inh	PGC1a acetyl inh	FN deposit inh	PglD inh	DENV2 CPE rescue	Ecoli rRNA inh
COc1ccc(S(=O)(=O)N2CCCCCC2)cc1NC(=O)c1c2c(nc3ccccc13)CCN(Cc1ccccc1)C2	65*	-6	-1	-3	.	.
O=C(O)c1ccccc1C(=O)NCc1c(Cl)cccc1Sc1ccc(Cl)cc1	19	-17	-3	4	26*	-29*
Cc1noc(C)c1NC(=O)N(C)C[C@H]1OCCCC[C@@H](C)Oc2ccc(NS(=O)(=O)c3ccc(Cl)cc3)cc2C(=O)N([C@H](C)CO)C[C@@H]1C	11[16.7 µM]	-8	0	2	?	1
COc1cccc(C(C)NC(=S)NCc2ccc(Cl)cc2)c1 (stereo not given)	10	.	.	.	.	-24*
COc1ccc(NC(=S)/N=C(\N)Nc2nc(C)c3ccc(C)cc3n2)cc1	-11	-3	-1	-5	1	-3
O=C1CN(S(=O)(=O)c2ccccc2)C[C@@H]2[C@H](c3ccc(Br)cc3)[C@H](CO)N12	.	-8	.	.	-5	0
Cc1ccc(S(=O)(=O)N(C)C[C@H]2OCCCC[C@@H](C)Oc3ccc(NC(=O)Nc4ccc(C(F)(F)F)cc4)cc3C(=O)N([C@H](C)CO)C[C@@H]2C)cc1	-27[16.7 µM]	2	-16	2	67*	5
O=C(CCNS(=O)(=O)c1ccccc1C(F)(F)F)N1CCN(C(c2ccccc2)c2ccccc2)CC1	-47	-3	2	-6	92*	6
CO[C@H]1CN(C)C(=O)c2cc(NC(=O)Nc3ccccc3)ccc2OC[C@@H](C)NC[C@@H]1C	-1[16.7 µM]	.	10	-2	26*	0
CC1CCCN(C(=O)C(C)Sc2nc(-c3ccccc3)cc(C(F)(F)F)n2)C1 (stereo not given)	57*	-11	7	-1	.	.
O=C(N[C@@H]1CC[C@@H](CCNS(=O)(=O)c2ccc(F)cc2)O[C@@H]1CO)c1cnccn1	-26[16.7 µM]	2	-7	-2	8	-1
Cc1cccc(NC(=O)CSc2nnnn2C)n1	-51	15	-3	0	.	.
COc1ccc(NC(=O)N(C)C[C@H]2Oc3ncc(C#CC(C)C)cc3C(=O)N([C@@H](C)CO)C[C@H]2C)cc1	-4[16.7 µM]	19	-17	0	39*	4
N#C[C@H]1[C@@H](c2ccccc2C2=CCCCC2)[C@@H](CO)N1C(=O)NC1CCCC1	.	1	-13	.	22*	1
N#Cc1c(N)nc(SCC(=O)OCc2ccccc2)c(C#N)c1-c1ccco1	-4	7	-16	6	.	.
CN(C)c1ccc(/C=N/N2CCN(Cc3ccccc3Cl)CC2)cc1	-3	-6	-2	0	55*	3
Cc1cccc(NC(=S)NC(C)CCc2ccccc2)c1 (stereo not given)	.	.	2	-5	45*	-26
COc1ccc(S(=O)(=O)N(C)C[C@@H]2Oc3ccc(NS(=O)(=O)c4cn(C)cn4)cc3CC(=O)N([C@@H](C)CO)C[C@H]2C)cc1	-10[16.7 µM]	5	.	3	10	2
O=C(CN1CCN(Cc2ccccc2F)C1=O)NC1CCCC1	-5	6	8	3	12	10
CO[C@@H]1CN(C)C(=O)c2cc(NC(C)=O)ccc2OC[C@H](C)N(C(=O)c2ccccc2)C[C@@H]1C	-2[16.7 µM]	.	-32	2	-8	-1
O=C1OC(N2C(=O)CC[C@H]2C(=O)NCC2CCCO2)c2ccccc21 (stereo not given in full)	.	-1	.	-4	28*	.
Cc1cc(C(=O)COC(=O)c2ccc[nH]c2=O)c(C)n1-c1ccccc1F	-45	.	0	.	9	1
Cc1nc([N+](=O)[O-])c(Br)n1CC(=O)c1cccc([N+](=O)[O-])c1	-3	-17	-3	.	0	-39*
CN(C)C(=O)[C@H]1[C@H](CO)[C@H]2Cn3c(ccc(-c4ccccc4F)c3=O)[C@H]2N1C(=O)C1CC1	.	.	.	2	0	3
OCC1OC(n2cnc3c(SCc4ccccc4)ncnc32)C(O)C1O (stereo not given)	-47	-4	18	.	75*	.
SMILES	Env fusion inh	PGC1a acetyl inh	FN deposit inh	PglD inh	DENV2 CPE rescue	Ecoli rRNA inh
COc1cccc(-c2ccc3c(c2)[C@@H]2[C@@H](CCN2C(=O)c2cccc(F)c2)[C@H](CO)N3)c1	.	-10	-7	3	7	-5
C[C@@H]1CN([C@H](C)CO)C(=O)c2cc(NC(=O)Nc3ccccc3)ccc2O[C@@H](C)CCCCO[C@H]1CN(C)C(=O)Cc1ccccc1	26[16.7 µM]	15	-3	0	-9	-1
CCn1nc(C(=O)Nc2cccc(S(=O)(=O)N3CCCC3)c2)c2ccccc2c1=O	0	.	10	2	-10	-27*
CC(=O)N(C[C@H]1N[C@H](CO)[C@@H]1c1ccccc1)C(C)C	.	1	.	-2	-7	1
C[C@H](CO)N1C[C@H](C)[C@@H](CN(C)C(=O)Nc2cccc(C(F)(F)F)c2)OCc2cnnn2CCCC1=O	.	15	1	-3	-3	-13
COc1cc(O)c(C(CC(=O)N2CCCC(C)C2)c2cc(OC)c(OC)c(OC)c2)c(OC)c1 (stereo not given)	-48	.	-7	-6	62*	6
Cc1noc(C)c1NC(=O)Nc1ccc2c(c1)C(=O)N([C@H](C)CO)C[C@@H](C)[C@H](CN(C)S(=O)(=O)c1c(C)noc1C)OCCCC[C@H](C)O2	26[16.7 µM]	9	.	-5	-8	8
O=C(c1ccc(F)cc1)N1CC(=O)N2[C@H](C1)[C@H](c1ccc(C3=CCCC3)cc1)[C@@H]2CO	.	7	.	.	53*	-2
O=S(=O)(Cc1cc(N2CCOCC2)nc(-c2ccccn2)n1)c1ccccc1	8	13	-12	.	33*	10
COc1ccc(NC(=O)Nc2cccc3c2O[C@@H](CN(C)S(=O)(=O)c2ccccc2)[C@@H](C)CN([C@@H](C)CO)C3=O)cc1	-6[16.7 µM]	-8	.	0	-7	-4
CN(C(=O)CS(=O)(=O)c1cn(CC(=O)N2CCCCC2)c2ccccc12)c1ccccc1	2	.	-2	-3	64*	.
CO[C@@H]1CN(C)C(=O)c2ccc(NC(=O)Nc3cccc(F)c3)cc2OC[C@@H](C)N(C(=O)Nc2cccc(F)c2)C[C@H]1C	74*[16.7 µM]	-8	-5	-5	-10	-2
Cc1cccc(-n2ncc3c2CCCC3NC(=O)c2ccncc2)c1C (stereo not given)	61*	3	1	1	-5	3
O=C(COc1ccc(Br)cc1)NCc1ccccn1	.	6	.	4	.	6
CNNC(=S)Nc1cccc(C(F)(F)F)c1	2	-14	-4	-4	2	.
O=C(Nc1cc(F)ccc1F)N1CCCCN2[C@H](C1)[C@@H](c1ccc(-c3cccnc3)cc1)[C@@H]2CO	.	-1	.	6	-4	-7
